High-throughput results deposited in PubChem by The Scripps Research Institute Molecular Screening Center.
STAT1 blocker – reduces IFN-gamma driven STAT1 reporter signal; NIH 3T3 STAT1-luciferase reporter, luminescence; inhibition, % at 5.5 µM; 200,000 compounds, 0.35% hits; AID 920;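 active = inhibition above a set limit, the mean inhibition across all tested compounds plus 3 SD, cut at about 34% in these data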;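 note: 0% = IFN-gamma with DMSO and 100% = IFN-gamma with 300 µM nifuroxazide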
HSP90 inh – inhibitors of HSP90 luciferase refolding in rabbit reticulocyte lysate; AID 1789; inhibition, % at 5.6 µM; 290,000 compounds, 0.91% hits; luciferase refolding luminescence, 3 h;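 active = inhibition above the screen-wide mean plus 3 SD, computed separately per campaign, cut at about 16% in these data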;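 note: 0% = DMSO wells and 100% = 60 µM geldanamycin wells; inhibitors lower the luminescence because luciferase stays unfolded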
STAT3 activator – STAT3 signaling activation. 190,000 compounds, 0.91% hits. AID 871. activation (% of control), % at 5.6 µM. U3A cells, IL-6 STAT3-luciferase reporter, luminescence; 100% = signal with IL-6 EC80 alone;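 active = activation above the screen-wide mean of compound activation plus 3 SD, cut at about 130% in these data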;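 note: 0% = background luminescence of wells with medium and substrate only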
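Test system: STAT3-luciferase reporter U3A cells; Detection: reporter luminescence signal; Times: 1 h compound pre-exposure, 6 h IL-6 stimulation, 37 °C; Benchmarks: IL-6-only high control; Also added: IL-6 stimulus at 33 ng/mL final.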
STAT3 inh-1 – reduces IL-6 driven STAT3 reporter signal; U3A cells, IL-6 STAT3-luciferase reporter, luminescence; host cell line lacks STAT1; inhibition, % at 5.5 µM; 190,000 compounds, 0.89% hits;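 active = inhibition above the mean inhibition across all screened compounds plus 3 SD, cut at about 44% in these data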;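 note: 0% = DMSO only wells and 100% = 100 µM nifuroxazide control wells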
STAT3 inh-2 – confirmation of STAT3 signaling inhibitors; shares compounds with STAT3 inh-1; U3A cells, IL-6 STAT3 luciferase reporter, luminescence; cell line lacks STAT1; inhibition, % at 5.7 µM; 1,200 compounds, 45% hits;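 active = inhibition above the hit cutoff computed for the primary STAT3 screen, cut at about 44% in these data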;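 note: 0% = IL-6 plus DMSO and 100% = IL-6 plus nifuroxazide control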
NFkB inh 2 – counter-screen for STAT3 inhibitors: NF-kappaB inhibition; shares compounds with STAT3 inh-1; HEK293T NF-kB luciferase reporter, TNF-alpha induced; inhibition, % at 5.7 µM; 1,200 compounds, 36% hits; AID 1308;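 active = inhibition above the mean of solvent-only control wells plus 3 SD, cutoff set per campaign, cut at about 13% in these data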;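 note: 0% = TNF-alpha with DMSO and 100% = TNF-alpha with MG high control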
STAT1 inh STAT3c – counter-screen for STAT3 inhibitors: STAT1 inhibition. shares compounds with STAT3 inh-1. NIH 3T3 STAT1-luciferase reporter, IFN-gamma induced, luminescence. inhibition, % at 5.7 µM. 1,200 compounds, 27% hits;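 active = inhibition above the mean plus 3 SD of solvent-only control wells, limit set per screening run, cut at about 16% in these data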;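 note: 0% = DMSO with IFN-gamma and 100% = nifuroxazide control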
Starred values were filed as active, the others as inactive; · = no result given; ! = not confirmed by another sample. Only some compounds are listed: those with a hit (about 2% of all), similar ones and a draw of the others.

SMILES	STAT1 blocker	HSP90 inh	STAT3 activator	STAT3 inh-1	STAT3 inh-2	NFkB inh 2	STAT1 inh STAT3c
Cc1ccccc1S(=O)(=O)Cc1ccc(C(=O)N2CCN(c3ccccc3F)CC2)o1	·	2	·	·	·	·	·
O=C(/C=C/c1ccc(Cl)cc1Cl)c1nc2ccccc2[nH]1	-1	1	94	13	·	·	·
O=C(Nc1cccc(Cl)c1Cl)c1cc(S(=O)(=O)NCCc2ccccc2)ccc1F	-10	0	98	6	·	·	·
Cc1nc(NCc2ccccn2)c2ccccc2n1	18	-3	62	49*	32	1	12
CCCn1nc(C(=O)NNC(=O)c2cccc(S(=O)(=O)NC(C)C)c2)c2ccccc2c1=O	·	2	·	·	·	·	·
CC(=O)/C=C(/C)NC(Cc1c[nH]c2ccccc12)C(=O)O (configuration not stated)	10	4	133*!	-31	·	·	·
COc1ccccc1/C=N/NC(=O)c1nnn(-c2nonc2N)c1-c1cccs1	·	-1	·	·	·	·	·
Cc1ccc(NC(=O)c2ccc(CN3CCc4ccccc4C3)cc2)cc1	-2	-1	40	71*	67*	18*	-8
CCc1ccccc1NC(=O)COc1ccc(N2CC(C(N)=O)CC2=O)cc1 (configuration not stated)	·	-1	·	·	·	·	·
Cc1ccc(NC(=O)c2nnn(-c3ccc4c(c3)OCCO4)c2N)cc1	·	-6	·	·	·	·	·
CC(=O)Nc1cccc(NC(=O)COC(=O)CO/N=C(\C)c2ccc3c(c2)OCO3)c1	·	1	·	·	·	·	·
C/C(=N\NC(=O)c1ccc(Cl)cc1)c1cccs1	26	3	52	59*	18	-13	-65
O=C(Nc1cccnc1)c1ccc(COc2ccccc2Br)o1	8	1	84	21	·	·	·
O=C(/C=C/c1ccc(Cl)cc1)Nc1nccs1	-10	1	67	44*	2	-26	-164
O=C(Nc1nc2c(s1)CCCC2)c1cccs1	-50	13	52	58*	14	-23	-125
Cc1cc2ccccn2c1C(=O)Nc1ccccc1	-12	-1	134*	-43	·	·	·
NNC(=O)c1cccc(COc2cccc(Br)c2)c1	-12	-1	97	5	·	·	·
Cc1ccccc1NCc1nc2ccccc2n1C	·	10	·	·	·	·	·
COc1cc(-c2nc(-c3ccccn3)no2)cc(OC)c1OC	-18	0	96	11	·	·	·
COC(=O)c1ccc(/C=N/Nc2nc(C)c(C)s2)cc1	·	6	·	·	·	·	·
c1ccc(-c2cc(CSc3nc4ccccc4[nH]3)on2)cc1	13	4	63	46*	37	11	14
O=C(NCC1COCCO1)c1ccc2nc(Cc3cccc(Cl)c3)oc2c1 (configuration not stated)	·	-2	·	·	·	·	·
O=C(Nc1ccccc1)c1ccc(CN2CCc3ccccc3C2)cc1	-11	1	59	52*	64*	8	-3
CN(C(=O)c1ccccc1)c1nc2ccccc2s1	-42	3	54	56*	10	-38	-120
Cn1cc(S(=O)(=O)Nc2cccc3ccccc23)c(=O)n(C)c1=O	·	0	·	·	·	·	·
O=C(/C=C/c1ccccc1Cl)Nc1ccccc1	·	13	·	·	·	·	·
CN1CCCN(S(=O)(=O)c2cccc(C#N)c2)CC1	·	3	·	·	·	·	·
CC(C)C(NC(=O)c1ccc(C(C)(C)C)cc1)C(=O)Nc1cccc(S(N)(=O)=O)c1 (configuration not stated)	-12	-1	65	44*	10	-2	-3
Cn1c(CN2CCCCC2)nc2cc(NC(=O)c3cccc(Br)c3)ccc21	0	3	49	63*	51*	12	-8
CCCN1CCN(C(=O)CCc2nnc3ccc(N4CCN(c5cccc(OC)c5)CC4)nn23)CC1	·	-6	·	·	·	·	·
